Consider two compounds from publication PMC2229513 (The Journal of General Physiology, 2001).

The target of experiment [1] is T1, ENaC wt (Rattus norvegicus, UniProt P37089+P37090+P37091).
T1 sequence (P37089 1-698): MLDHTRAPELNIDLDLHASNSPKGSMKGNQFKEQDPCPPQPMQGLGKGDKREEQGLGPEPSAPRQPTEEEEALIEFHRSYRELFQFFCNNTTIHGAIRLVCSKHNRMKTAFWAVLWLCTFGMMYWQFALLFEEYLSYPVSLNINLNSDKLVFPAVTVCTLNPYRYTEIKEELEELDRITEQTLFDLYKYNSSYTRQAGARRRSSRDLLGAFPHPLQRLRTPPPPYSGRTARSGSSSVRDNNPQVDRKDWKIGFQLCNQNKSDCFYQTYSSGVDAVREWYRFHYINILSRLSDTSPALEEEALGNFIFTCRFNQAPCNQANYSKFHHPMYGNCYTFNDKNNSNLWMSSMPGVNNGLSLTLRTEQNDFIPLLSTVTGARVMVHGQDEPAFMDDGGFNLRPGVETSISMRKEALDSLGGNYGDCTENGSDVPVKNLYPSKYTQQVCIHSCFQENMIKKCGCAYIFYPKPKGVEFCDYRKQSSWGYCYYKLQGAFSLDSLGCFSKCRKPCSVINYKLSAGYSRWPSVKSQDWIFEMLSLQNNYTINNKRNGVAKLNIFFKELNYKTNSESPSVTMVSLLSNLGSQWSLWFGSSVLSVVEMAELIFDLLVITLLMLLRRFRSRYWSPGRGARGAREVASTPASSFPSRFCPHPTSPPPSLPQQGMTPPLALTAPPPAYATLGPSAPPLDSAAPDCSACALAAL
T1 sequence (P37090 1-638): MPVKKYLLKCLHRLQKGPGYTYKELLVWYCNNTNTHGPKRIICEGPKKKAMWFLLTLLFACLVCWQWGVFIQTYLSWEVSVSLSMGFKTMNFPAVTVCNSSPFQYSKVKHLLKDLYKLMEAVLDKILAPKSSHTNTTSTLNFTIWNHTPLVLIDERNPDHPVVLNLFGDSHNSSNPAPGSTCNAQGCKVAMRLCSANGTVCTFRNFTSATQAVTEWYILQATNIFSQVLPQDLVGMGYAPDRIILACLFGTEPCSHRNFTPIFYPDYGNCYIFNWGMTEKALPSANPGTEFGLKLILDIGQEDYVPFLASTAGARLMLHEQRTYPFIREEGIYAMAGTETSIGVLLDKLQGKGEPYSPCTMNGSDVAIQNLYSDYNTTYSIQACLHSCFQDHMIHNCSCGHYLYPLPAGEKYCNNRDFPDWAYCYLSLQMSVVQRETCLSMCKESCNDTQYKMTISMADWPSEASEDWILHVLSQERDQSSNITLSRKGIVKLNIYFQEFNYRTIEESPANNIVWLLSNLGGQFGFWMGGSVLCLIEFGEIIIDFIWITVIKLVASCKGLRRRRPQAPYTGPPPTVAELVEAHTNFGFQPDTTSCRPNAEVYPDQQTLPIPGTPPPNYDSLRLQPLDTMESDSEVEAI
T1 sequence (P37091 1-650): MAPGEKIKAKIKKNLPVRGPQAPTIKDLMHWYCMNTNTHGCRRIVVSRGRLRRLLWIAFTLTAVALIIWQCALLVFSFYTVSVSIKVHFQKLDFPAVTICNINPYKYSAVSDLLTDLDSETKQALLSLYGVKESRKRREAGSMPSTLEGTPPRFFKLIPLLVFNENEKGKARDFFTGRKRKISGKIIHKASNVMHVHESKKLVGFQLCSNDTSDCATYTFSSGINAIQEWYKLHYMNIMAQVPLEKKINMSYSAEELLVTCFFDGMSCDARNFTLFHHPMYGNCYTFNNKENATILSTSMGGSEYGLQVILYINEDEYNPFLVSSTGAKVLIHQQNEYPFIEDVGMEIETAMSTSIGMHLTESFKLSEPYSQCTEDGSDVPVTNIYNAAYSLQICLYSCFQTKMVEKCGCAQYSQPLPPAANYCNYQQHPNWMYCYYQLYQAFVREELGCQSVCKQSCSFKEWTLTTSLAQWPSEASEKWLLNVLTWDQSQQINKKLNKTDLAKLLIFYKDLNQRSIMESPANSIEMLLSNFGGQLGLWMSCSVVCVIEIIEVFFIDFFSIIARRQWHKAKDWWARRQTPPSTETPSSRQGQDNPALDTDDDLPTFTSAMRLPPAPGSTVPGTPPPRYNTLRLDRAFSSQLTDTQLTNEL
Put plainly: Effect of extracellular MTSEA on INa. Format: cell-based. As to conditions: 2-min extracellular application of 2.5 mM MTSEA. In a few lines: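 Two-electrode voltage clamp was run on Xenopus oocytes 16–48 h after injecting rat αβγ ENaC cRNAs (100 nl, 100 ng/μl total). INa was the current sensitive to 100 μM amiloride. Aqueous MTSEA stock was made fresh, kept on ice and diluted into bath immediately before use.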

The target of experiment [2] is T1, ENaC wt. Format: cell-based. The procedure, abridged:
(§1)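 Stage V–VI Xenopus oocytes were pressure-injected with 100 nl of equal amounts of rat α, β and γ ENaC cRNAs (mutations in α only), 100 ng/μl total. Two-electrode voltage clamp was done 16–48 h post-injection. For other permeant cations, Na+ was replaced at the same concentration.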

The target in a further experiment is T2, αE598A ENaC mutant (Rattus norvegicus, UniProt P37089+P37090+P37091, E598A).
T2 sequence (P37089 1-698 E598A): T1 sequence (P37089 1-698) with E598A
T2 sequence (P37090 1-638): T1 sequence (P37090 1-638)
T2 sequence (P37091 1-650): T1 sequence (P37091 1-650)
Put plainly: Amiloride block of αE598A mutant. The format is cell-based.

In a further experiment the target is T3, αS589N ENaC mutant (Rattus norvegicus, UniProt P37089+P37090+P37091, S589N).
T3 sequence (P37089 1-698 S589N): T1 sequence (P37089 1-698) with S589N
T3 sequence (P37090 1-638): T1 sequence (P37090 1-638)
T3 sequence (P37091 1-650): T1 sequence (P37091 1-650)
Format: cell-based. In a few lines:
as §1

A further experiment concerns the target T4, αS589D ENaC mutant (Rattus norvegicus, UniProt P37089+P37090+P37091, S589D).
T4 sequence (P37089 1-698 S589D): T1 sequence (P37089 1-698) with S589D
T4 sequence (P37090 1-638): T1 sequence (P37090 1-638)
T4 sequence (P37091 1-650): T1 sequence (P37091 1-650)
The format is cell-based. The procedure, abridged: as §1

Experiment [3] relates to ENaC mutants of α (S583), β (G525) or γ subunit (G537). To be noted: mutations of α S583, β G525 or γ G537; ref Schild et al. 1997; cited from earlier work.
For experiment [4], the system named is wt and mutant (αS589) ENaC channels. As to the kind of experiment: Block of ionic currents by 100 μM amiloride. Format: cell-based, rat. The procedure, abridged:
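Oocytes were co-injected with rat αβγ ENaC cRNAs (100 nl, 100 ng/μl total, equal amounts of each subunit) and recorded by two-electrode voltage clamp 16–48 h later. Amiloride-sensitive current was taken as the difference between currents with and without 100 μM amiloride in the bath.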

The target in a further experiment is T5, αS589H ENaC mutant (Rattus norvegicus, UniProt P37089+P37090+P37091, S589H).
T5 sequence (P37089 1-698 S589H): T1 sequence (P37089 1-698) with S589H
T5 sequence (P37090 1-638): T1 sequence (P37090 1-638)
T5 sequence (P37091 1-650): T1 sequence (P37091 1-650)
The format is cell-based. The procedure, abridged:
as §1

Positions count from the first letter of the chain named. Read-outs that look alike come from different tables or passages of the source.

`CS(=O)(=O)SCCN` [MTSEA, aminoethyl methanethiosulfate]: the “ratio of INa after MTSEA application relative to the initial INa” value at ENaC wt [1] amounted to 0.77 ± 0.33.

In the case of `N=C(N)NC(=O)c1nc(Cl)c(N)nc1N` [amiloride], the IC50 on ENaC wt [2] was 180 ± 80 nM; against αS589N ENaC mutant (IC50 for amiloride block of the NH4+ current, NH4+ current, n = 6–7), 190 ± 60 nM; against αS589N ENaC mutant (IC50 for amiloride block, Na+ as the main extracellular cation, n = 6–16), 440 ± 50 nM; on αS589D ENaC mutant it was 100 ± 20 nM; on αS589H ENaC mutant, 2800 ± 650 nM. Moreover, the “amiloride block compared with wt” value at αE598A ENaC mutant is given as “not different from wt”. Moreover, the “decrease of channel affinity for amiloride” value in experiment [3] was “two to three orders of magnitude”. For the same compound, the “block of ionic currents” value in experiment [4] is given as “completely blocked”. Further, the “increase of the IC50 for amiloride block (factor vs wt)” value at αS589H ENaC mutant (αS589H relative to ENaC wt) amounted to 16.

One may read the IC50 as the concentration that inhibits the measured activity by half. Higher therefore signals weaker potency in that assay.
